# Laboratory results reported in ChEMBL document CHEMBL1156792, “Application of the dipeptidyl peptidase IV (DPPIV/CD26) based prodrug approach to different amine-containing drugs” (J Med Chem, 2010).
# Peptide text beside a SMILES is read from it. * marks the point of attachment. X2 = OC[C@H]1O[C@@H](n2cnc3c(N*)ncnc32)[C@@H](O)[C@@H]1O; X1 = O=c1nc(N*)ccn1[C@@H]1O[C@H](CO)[C@@H](O)[C@@H]1O
# Tests used:
# Dipeptidyl peptidase 4 = Dipeptidyl peptidase 4 (Homo sapiens, UniProt P27487); assay: Inhibition of human DPP4 from human Caco-2 cells; assay type: cell-based
# Chain of Dipeptidyl peptidase 4 (P27487 whole entry): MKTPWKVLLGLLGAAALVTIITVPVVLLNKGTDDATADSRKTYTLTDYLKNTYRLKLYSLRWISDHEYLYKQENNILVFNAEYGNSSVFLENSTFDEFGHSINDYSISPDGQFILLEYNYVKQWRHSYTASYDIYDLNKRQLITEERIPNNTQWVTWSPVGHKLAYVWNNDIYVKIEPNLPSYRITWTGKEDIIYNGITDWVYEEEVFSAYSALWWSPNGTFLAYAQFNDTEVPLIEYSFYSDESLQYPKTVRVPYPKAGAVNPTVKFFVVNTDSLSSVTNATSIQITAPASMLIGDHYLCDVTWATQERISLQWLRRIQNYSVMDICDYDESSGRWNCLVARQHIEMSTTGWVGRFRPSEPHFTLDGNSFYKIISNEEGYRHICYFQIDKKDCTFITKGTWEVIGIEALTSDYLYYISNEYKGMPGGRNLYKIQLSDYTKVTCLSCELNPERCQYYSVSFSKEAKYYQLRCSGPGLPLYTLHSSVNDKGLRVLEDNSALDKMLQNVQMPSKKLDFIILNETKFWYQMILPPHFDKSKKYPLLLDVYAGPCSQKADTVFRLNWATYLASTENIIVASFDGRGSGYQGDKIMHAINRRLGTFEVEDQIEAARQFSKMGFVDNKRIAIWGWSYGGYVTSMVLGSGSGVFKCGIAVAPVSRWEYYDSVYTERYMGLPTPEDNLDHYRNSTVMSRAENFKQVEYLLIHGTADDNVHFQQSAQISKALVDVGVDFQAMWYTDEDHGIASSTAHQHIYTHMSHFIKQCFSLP
# Vaccinia virus [1] = assay: Antiviral activity against Vaccinia virus Lederle infected in HEL cells assessed as inhibition of virus-induced cytopathicity in presence of vildagliptin; assay type: functional, organism-based; conditions: Orthopoxvirus vaccinia
# Human alphaherpesvirus 1 [2] = assay: Antiviral activity against HSV1 KOS infected in HEL cells assessed as inhibition of virus-induced cytopathicity; assay type: functional, organism-based; conditions: Human alphaherpesvirus 1, KOS
# Outline: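 HEL cell cultures in 96-well plates were infected with HSV-1 (KOS) at 100 CCID₅₀/mL in the presence or absence of compound.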
# Human alphaherpesvirus 1 [3] = assay: Antiviral activity against HSV1 KOS infected in HEL cells assessed as inhibition of virus-induced cytopathicity in presence of vildagliptin; assay type: functional, organism-based; conditions: Human alphaherpesvirus 1, KOS
# Outline: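 HEL cells were infected with HSV-1 (KOS) at 100 CCID₅₀/mL with compound. The CD26 inhibitor vildagliptin (20 μM) was added once at the start of infection.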
# Vaccinia virus [4] = assay: Antiviral activity against Vaccinia virus Lederle infected in HEL cells assessed as inhibition of virus-induced cytopathicity; assay type: functional, organism-based; conditions: Orthopoxvirus vaccinia
# [5] = Solubility in water; assay type: physicochemical
# Outline: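 Excess solid was suspended in deionized water, sonicated 10 min at room temperature, equilibrated overnight at room temperature and centrifuged. Supernatant was diluted into a five-point standard curve range. Concentration came from HPLC peak area against a DMSO-dissolved standard of known concentration.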
# Serum [6] = assay: Stability in 20 % bovine serum assessed as 6-aminoquinoline formation after 2 hrs; assay type: ADME, cell-free, Bos taurus; conditions: cattle
# Outline: (§1)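 Prodrug (50 μM) in PBS with 0.1% DMSO was incubated at 37 °C with purified CD26 (1.5 mU) or 20% human or bovine serum in PBS. Samples taken at time points were quenched in cold methanol on ice, centrifuged at 4 °C and analyzed by RP-8 HPLC. Buffer A was 50 mM NaH₂PO₄ with 5 mM heptanesulfonic acid, pH 3.2; buffer B was acetonitrile.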
# Serum [7] = assay: Stability in 20 % human serum assessed as 6-aminoquinoline formation after 2 hrs; assay type: ADME, cell-free; outline: as §1
# L1210 = assay: Cytotoxicity against mouse L1210 cells assessed as inhibition of cell proliferation after 48 hrs; assay type: functional, cell-based; conditions: L1210, 48 h
# Outline: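 L1210 cells were seeded at (5–7.5) × 10⁴ cells/well in 200 μL wells with compound. Cell number was counted by Coulter counter after 48 h. IC₅₀ is the concentration inhibiting proliferation by 50%.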
# HeLa = assay: Cytotoxicity against human HeLa cells assessed as inhibition of cell proliferation after 48 hrs; assay type: functional, cell-based
# CCRF-CEM = assay: Cytotoxicity against human CEM cells assessed as inhibition of cell proliferation after 48 hrs; assay type: functional, cell-based
# [8] = system: Human immunodeficiency virus 1; assay: Antiviral activity against HIV1 3B infected in human CEM cells assessed as inhibition of virus-induced cytopathicity; assay type: functional, organism-based; conditions: Human immunodeficiency virus 1, 3B, CCRF-CEM
# Outline: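 CEM cells (~4.5 × 10⁵/mL) were infected with HIV-1 IIIB at 100 CCID₅₀/mL and exposed to compound dilutions (final 0.62–2000 μM) at 37 °C. Giant cell formation was scored microscopically after 4–5 days. EC₅₀ is the concentration preventing syncytium formation by 50%.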
# Serum [9] = assay: Stability in 20 % human serum assessed as 6-aminoquinoline formation within 4 hrs; assay type: ADME, cell-free; outline: as §1
# [10] = Stability assessed as 6-aminoquinoline formation in human recombinant CD26 measured within 4 hrs; assay type: ADME; outline: as §1
# Serum [11] = assay: Stability in 20 % bovine serum assessed as 6-aminoquinoline formation within 4 hrs; assay type: ADME, cell-free, Bos taurus; conditions: cattle; outline: as §1
smiles,measurement,setting,value
Nc1ncnc2c1ncn2[C@@H]1O[C@H](CO)[C@@H](O)[C@@H]1O [VIDARABINE],IC50,Dipeptidyl peptidase 4,62 nM
same,EC50,Vaccinia virus [1],10000 nM
same,EC50,Human alphaherpesvirus 1 [2],35000 nM
same,EC50,Human alphaherpesvirus 1 [3],42000 nM
same,EC50,Vaccinia virus [4],8300 nM
N[C@@H](CC(=O)O)C(=O)N1CCC[C@H]1C(=O)Nc1ccc2ncccc2c1,solubility,[5],47.8 mg/mL
CC(C)[C@H](N)C(=O)N1CCC[C@H]1C(=O)Nc1ccc2ncccc2c1,solubility,[5],33.2 mg/mL
Cc1cn([C@@H]2O[C@H](CO[Si](C)(C)C(C)(C)C)[C@@]3(OS(=O)(=O)C=C3N)[C@H]2O[Si](C)(C)C(C)(C)C)c(=O)nc1NC(=O)[C@@H]1CCCN1C(=O)[C@@H](NC(=O)[C@@H]1CCCN1C(=O)[C@@H](N)C(C)C)C(C)C,Activity,Serum [6],40%
same,Activity,Serum [7],20%
CC(C)[C@H](N)C(=O)N[C@@H](C)C(=O)N[C@H](C(=O)N1CCC[C@H]1C(=O)Nc1ccn([C@@H]2O[C@H](CO)[C@@H](O)[C@@H]2O)c(=O)n1)C(C)C (H-VAVP-X1),IC50,L1210,82 nM
same,IC50,HeLa,560 nM
same,IC50,CCRF-CEM,50 nM
Nc1ccc2ncccc2c1,solubility,[5],7.01 mg/mL
CC(C)[C@H](N)C(=O)N1CCC[C@H]1C(=O)N[C@H](C(=O)N1CCC[C@H]1C(=O)Nc1ncnc2c1ncn2[C@@H]1O[C@H](CO)[C@@H](O)[C@@H]1O)C(C)C (H-VPVP-X2),EC50,Vaccinia virus [1],135000 nM
same,solubility,[5],34.7 mg/mL
same,EC50,Human alphaherpesvirus 1 [2],54000 nM
same,EC50,Human alphaherpesvirus 1 [3],238000 nM
same,EC50,Vaccinia virus [4],16000 nM
CC(C)(C)[Si](C)(C)OC[C@H]1O[C@@H](n2ccc(N)nc2=O)[C@@H](O)[C@@H]1O[Si](C)(C)C(C)(C)C,EC50,[8],70 nM
Nc1ccn([C@@H]2O[C@H](CO)[C@@H](O)[C@@H]2O)c(=O)n1 [CYTARABINE],IC50,HeLa,260 nM
CC(C)[C@H](N)C(=O)N1CCC[C@H]1C(=O)N[C@H](C(=O)N1CCC[C@H]1C(=O)Nc1ccn([C@@H]2O[C@H](CO)[C@@H](O)[C@@H]2O)c(=O)n1)C(C)C (H-VPVP-X1),Activity,Serum [9],80%
same,IC50,L1210,100 nM
same,IC50,HeLa,630 nM
same,Activity,[10],80%
same,IC50,CCRF-CEM,57 nM
same,Activity,Serum [11],80%
